We go through 5 molecules from ChEMBL document CHEMBL1132352, “5'-Phosphoramidates and 5'-diphosphates of 2'-O-allyl-beta-D-arabinofuranosyluracil, -cytosine, and -adenine: inhibition of ribonucleotide reductase” (J Med Chem, 1999).

SMILES strings stand for the structures. A value given as a limit tells only on which side of the number the result lay.

Common to all, as to assay type: functional, cell-based
Experiment [1] deals with FM3A. Description: The compound was tested for cytostatic activity against mammary FM3A cells. The note with it: Mus musculus. An outline of the steps:
(§1)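 Murine L1210 leukemia or FM3A mammary carcinoma cells went in at 5–7.5 × 10⁴ per well alongside test compound. Proliferation ran 48 h at 37 °C in a humidified CO₂-controlled atmosphere, followed by Coulter counter cell counts. IC50 is the concentration reducing viable cells by 50%.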

Experiment [2] concerns L1210. Description: The compound was tested for cytostatic activity against murine leukemia L1210 cells. The note with it: Mus musculus. An outline of the steps:
as §1

Experiment [3] has as its system CCRF-CEM. Description: The compound was tested for cytostatic activity against CEM cells. The note with it: Homo sapiens. In a few lines: (§2)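 Human T4-lymphocyte CEM or Molt cells were seeded at 5–7.5 × 10⁴ cells per well with test compound. They grew for 72 h at 37 °C in humidified, CO₂-controlled air and were then counted with a Coulter counter. IC50 is the compound concentration that cut viable cell number by 50%.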

Experiment [4] has as its system MOLT-4. Description: The compound was tested for cytostatic activity against human T4-lymphocyte molt(molt 4/C8). An outline of the steps: as §2
Experiment [5] relates to CCRF-CEM. Description: The compound was tested for cytostatic activity against human CEM cells. An outline of the steps: as §2
In experiment [6] the test system is FM3A. Description: The compound was tested for cytostatic activity against murine mammary FM3A cells. The note with it: Mus musculus. An outline of the steps: as §1

As for `C=CCO[C@H]1[C@H](O)[C@@H](COP(=O)(NC(C)C(=O)OCC)Oc2ccccc2)O[C@H]1n1ccc(N)nc1=O` (stereo not given in full), the IC50 in experiment [1], in experiment [2], in experiment [3] and in experiment [4] was more than 200 µM throughout.

Consider `C=CCO[C@H]1[C@H](O)[C@@H](CO)O[C@H]1n1cnc2c(N)ncnc21`, for which the IC50 in experiment [1] worked out at 316 µM; in experiment [2], 181 µM; in experiment [3], 79 µM; in experiment [4], 285 µM.

On to `C=CCO[C@H]1[C@H](O)[C@@H](CO)O[C@H]1n1ccc(=O)[nH]c1=O`, for which the IC50 in experiment [2], in experiment [5], in experiment [4] and in experiment [6] was more than 500 µM each time.

`C=CCO[C@H]1[C@H](O)[C@@H](CO)O[C@H]1n1ccc(N)nc1=O`: the IC50 in experiment [1] was 325 µM; in experiment [2] it was 38 µM; in experiment [3] it was 61 µM; in experiment [4] it was more than 500 µM.

With `C=CCO[C@H]1[C@H](O)[C@@H](COP(=O)(NC(C)C(=O)OCC)Oc2ccccc2)O[C@H]1n1ccc(=O)[nH]c1=O` (stereo not given in full), the IC50 in experiment [1], in experiment [2], in experiment [3] and in experiment [4] was more than 200 µM throughout.

As usually defined, the IC50 is the concentration that inhibits the measured activity by half. A high value points to weaker potency.
